Results published in ChEMBL document CHEMBL1143121, “Is adamantane a suitable substituent to pre-organize the acid orientation in E-selectin antagonists?” (Bioorg Med Chem, 2008).

Each molecule was assayed against T1, E-selectin (Homo sapiens) (UniProt P16581) (assay: Binding affinity to E-selectin relative to (2S,4S,5R,6R)-5-acetamido-2-((2R,3S,4S,5R,6R)-3,5-dihydroxy-2-(hydroxymethyl)-6-((1R,2R)-2-((2S,3S,4R,5S,6S)-3,4,5-trihydroxy-6-methyl-tetrahydro-2H-pyran-2-yloxy)cyclohexyloxy)-tetrahydro-2H-pyran-4-yloxy)-4-hydroxy-6-((1R,2R)-1,2,3-trihydroxypropyl)-tetrahydro-2H-pyran-2-carboxylic acid).
T1 sequence (whole entry): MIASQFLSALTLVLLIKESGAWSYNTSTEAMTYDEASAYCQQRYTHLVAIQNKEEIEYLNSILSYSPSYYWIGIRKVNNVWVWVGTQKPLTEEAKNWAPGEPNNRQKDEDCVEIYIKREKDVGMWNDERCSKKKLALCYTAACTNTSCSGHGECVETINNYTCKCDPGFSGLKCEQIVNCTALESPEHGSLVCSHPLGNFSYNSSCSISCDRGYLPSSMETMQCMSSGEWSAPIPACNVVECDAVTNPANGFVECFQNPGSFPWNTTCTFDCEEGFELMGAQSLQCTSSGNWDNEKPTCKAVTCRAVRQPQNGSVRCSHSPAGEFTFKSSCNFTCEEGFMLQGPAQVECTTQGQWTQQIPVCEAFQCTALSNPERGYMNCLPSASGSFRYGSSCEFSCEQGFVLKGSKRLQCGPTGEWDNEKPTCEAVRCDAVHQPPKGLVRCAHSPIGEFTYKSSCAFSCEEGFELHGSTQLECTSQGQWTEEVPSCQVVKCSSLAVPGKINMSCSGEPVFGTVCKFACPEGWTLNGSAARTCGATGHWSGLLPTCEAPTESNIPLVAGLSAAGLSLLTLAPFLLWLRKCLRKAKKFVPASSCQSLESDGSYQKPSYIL
How it was run: (§1)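 Competitive binding ELISA against E-selectin, run by a previously published procedure. A reference antagonist was included in the assay for relative comparison. The acid test compounds were purified by size exclusion chromatography to remove traces of polyanionic ion-exchange resin that could give false positives.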

| Activity | SMILES |
| --- | --- |
| 2.4 | C[C@H](O[C@H]1[C@@H](O)[C@@H](CO)O[C@@H](O[C@@H]2CCCC[C@H]2O[C@@H]2O[C@@H](C)[C@@H](O)[C@@H](O)[C@@H]2O)[C@@H]1O)C(=O)O |
| 0.32 | C[C@@H]1O[C@@H](O[C@@H]2CCCC[C@H]2O[C@@H]2O[C@H](CO)[C@H](O)[C@H](O[C@@H](CC34CC5CC(CC(C5)C3)C4)C(=O)O)[C@H]2O)[C@@H](O)[C@H](O)[C@@H]1O |
| > 10 | C[C@@H]1O[C@@H](O[C@@H]2CCCC[C@H]2O[C@@H]2O[C@H](CO)[C@H](O)[C@H](O[C@H](CC3CCCCC3)C(=O)O)[C@H]2O)[C@@H](O)[C@H](O)[C@@H]1O |
| > 10 | C[C@@H]1O[C@@H](O[C@@H]2CCCC[C@H]2O[C@@H]2O[C@H](CO)[C@H](O)[C@H](O[C@H](C)C(=O)O)[C@H]2O)[C@@H](O)[C@H](O)[C@@H]1O |
| > 10 | C[C@@H]1O[C@@H](O[C@@H]2CCCC[C@H]2O[C@@H]2O[C@H](CO)[C@H](O)[C@H](O[C@H](CC34CC5CC(CC(C5)C3)C4)C(=O)O)[C@H]2O)[C@@H](O)[C@H](O)[C@@H]1O |
| > 10 | C[C@@H]1O[C@@H](O[C@@H]2CCCC[C@H]2O[C@@H]2O[C@H](CO)[C@H](O)[C@H](O[C@H](Cc3ccccc3)C(=O)O)[C@H]2O)[C@@H](O)[C@H](O)[C@@H]1O |
| 0.6 | C[C@@H]1O[C@@H](O[C@@H]2CCCC[C@H]2O[C@@H]2O[C@H](CO)[C@H](O)[C@H](O[C@@H](Cc3ccccc3)C(=O)O)[C@H]2O)[C@@H](O)[C@H](O)[C@@H]1O |
| 0.15 | C[C@@H]1O[C@@H](O[C@@H]2CCCC[C@H]2O[C@@H]2O[C@H](CO)[C@H](O)[C@H](O[C@@H](CC3CCCCC3)C(=O)O)[C@H]2O)[C@@H](O)[C@H](O)[C@@H]1O |
| > 10 | C[C@@H]1O[C@@H](O[C@@H]2CCCC[C@H]2O[C@@H]2O[C@H](CO)[C@H](O)[C@H](OCC(=O)O)[C@H]2O)[C@@H](O)[C@H](O)[C@@H]1O |

Each molecule was assayed against T2, E-selectin (Homo sapiens, UniProt P16581) (assay: Binding affinity to E-selectin).
T2 sequence (P16581 whole entry): T1 sequence (whole entry)
How it was run: as §1

| IC50 [µM] | SMILES |
| --- | --- |
| 1000 | CC(=O)N[C@@H]1[C@@H](O[C@@H]2O[C@@H](C)[C@@H](O)[C@@H](O)[C@@H]2O)[C@H](O[C@@H]2O[C@H](CO)[C@H](O)[C@H](O[C@]3(C(=O)O)C[C@H](O)[C@@H](NC(C)=O)[C@H]([C@H](O)[C@H](O)CO)O3)[C@H]2O)[C@@H](CO)O[C@H]1O |
| 600 | CC(=O)N[C@H]1[C@H]([C@H](O)[C@H](O)CO)O[C@@](O[C@H]2[C@@H](O)[C@@H](CO)O[C@@H](O[C@@H]3CCCC[C@H]3O[C@@H]3O[C@@H](C)[C@@H](O)[C@@H](O)[C@@H]3O)[C@@H]2O)(C(=O)O)C[C@@H]1O |
